Data set [1] concerns Mus musculus. As to the kind of experiment: Toxicity in Balb/C mouse assessed as change in body weight at 10 to 40 mg/kg, ip administered thrice a week for 2 weeks measured 48 hrs after last dose. Type of data set: organism-based. More on the design: dose 10-40 mg/kg, route intraperitoneal. Particulars: in vivo. In outline: (§1)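 Male Balb/c mice, 6–8 wk, n=4/group, received compound i.p. in PBS (10 ul/g) 3x/wk for 2 wk. Body weight was monitored throughout. At 48 h after the last dose, mice were anesthetized with isoflurane and bled by cardiac puncture. Serum AST, ALT, BUN, bilirubin, glucose and triglycerides were compared with the saline group. ALT rise below 2x normal was counted as absent.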

Data set [2] has as its system Mus musculus. As to the kind of experiment: Toxicity in Balb/C mouse assessed as change in serum AST levels at 10 to 40 mg/kg, ip administered thrice a week for 2 weeks measured 48 hrs after last dose. Type of data set: organism-based. More on the design: dose 10-40 mg/kg, route intraperitoneal. Conditions: in vivo. An outline of the steps:
as §1

For data set [3], the system named is Mus musculus. Put plainly: Toxicity in Balb/C mouse assessed as increase in spleen weight at 40 mg/kg, ip administered thrice a week for 2 weeks measured 48 hrs after last dose. It counts as organism-based. More on the design: dose 40 mg/kg, route intraperitoneal. Conditions: in vivo. An outline of the steps:
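Male Balb/c mice, 6–8 wk, n=4/group, were dosed i.p. in PBS 3x/wk for 2 wk at 40 mg/kg. They were killed by cervical dislocation 48 h after the last dose. Spleen weight was taken at necropsy and compared with the saline-treated group.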

Data set [4] deals with Mus musculus. Put plainly: Inhibition of PTEN expression in Balb/C mouse kidney at 10 to 40 mg/kg, ip administered thrice a week for 2 weeks measured 48 hrs after last dose.
Data set [5] has as its system Mus musculus. Put plainly: Toxicity in Balb/C mouse assessed as change in blood urea nitrogen levels at 10 to 40 mg/kg, ip administered thrice a week for 2 weeks measured 48 hrs after last dose. Type of data set: organism-based. Further details: dose 10-40 mg/kg, route intraperitoneal. Particulars: in vivo. In outline: as §1
Data set [6] has as its system Mus musculus. As to the kind of experiment: Inhibition of PTEN expression in Balb/C mouse white adipose tissue assessed as upregulation of isoform lacking exon at 10 to 40 mg/kg, ip administered thrice a week for 2 weeks measured 48 hrs after last dose […]. It counts as functional, organism-based. On the technique in general: In western blotting, separated proteins are transferred to a membrane and probed.

The test system of data set [7] is Mus musculus. As to the kind of experiment: Toxicity in Balb/C mouse assessed as change in serum triglyceride levels at 10 to 40 mg/kg, ip administered thrice a week for 2 weeks measured 48 hrs after last dose. It counts as organism-based. Further details: dose 10-40 mg/kg, route intraperitoneal. Particulars: in vivo. An outline of the steps:
as §1

Data set [8] relates to Mus musculus. As to the kind of experiment: Inhibition of PTEN expression in Balb/C mouse liver at 10 to 40 mg/kg, ip administered thrice a week for 2 weeks measured 48 hrs after last dose by Western blot analysis. Type of data set: functional, organism-based. An outline of the steps: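 Male Balb/c mice, 6–8 wk, n=4/group, dosed i.p. in PBS 3x/wk for 2 wk and killed 48 h after the last dose. Tissue was homogenized in RIPA buffer with protease inhibitors, and protein was measured by Lowry assay. Lysates were run on 10% PAGE and blotted to PVDF. Blots were probed with rabbit anti-PTEN (1:1000) and HRP anti-rabbit (1:2500), with ECL detection.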

Data set [9] has as its system Mus musculus. As to the kind of experiment: Toxicity in Balb/C mouse assessed as change in serum ALT levels at 10 to 40 mg/kg, ip administered thrice a week for 2 weeks measured 48 hrs after last dose. It counts as organism-based. Further details: dose 10-40 mg/kg, route intraperitoneal. Particulars: in vivo. In outline:
as §1

Data set [10] deals with Mus musculus. As to the kind of experiment: Toxicity in Balb/C mouse assessed as change in serum bilirubin levels at 10 to 40 mg/kg, ip administered thrice a week for 2 weeks measured 48 hrs after last dose. Type of data set: organism-based. More on the design: dose 10-40 mg/kg, route intraperitoneal. Conditions: in vivo. In outline:
as §1

Data set [11] relates to Mus musculus. As to the kind of experiment: Inhibition of PTEN expression in Balb/C mouse white adipose tissue assessed as reduction of full length transcript at 10 to 40 mg/kg, ip administered thrice a week for 2 weeks measured 48 hrs after last dose […]. Type of data set: functional, organism-based.
The test system of data set [12] is Mus musculus. As to the kind of experiment: Toxicity in Balb/C mouse assessed as change in serum glucose levels at 10 to 40 mg/kg, ip administered thrice a week for 2 weeks measured 48 hrs after last dose. Further details: dose 10-40 mg/kg, route intraperitoneal. It counts as organism-based. Conditions: in vivo. In outline: as §1
In the next data set the test system is BCL1. As to the kind of experiment: Inhibition of PTEN expression in mouse BCL1 cells after 62 hrs by Western blotting. It counts as functional, cell-based. Conditions: BCL1, 62 h. In outline:
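BCL1 cells were grown in DMEM with 10% FBS at 37 °C, 5% CO2. Compound was delivered to 2×10^6 cells by electroporation (200 V, 1000 uF, 13 ohms), and cells were harvested 62 h later. Western blot of RIPA lysates used rabbit anti-PTEN and anti-CD40 (1:1000) with HRP secondary and ECL detection. PTEN was normalized to CD40. n=3, mean ± SD.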

Structures are written as SMILES. Calls of active or inactive are those of the source. The rule behind the calls is not given here.

The IC50 is the midpoint of a concentration-inhibition curve. Higher therefore signals lower potency.

In the case of `Cc1cn(CC(=O)N(CCNC(=O)CN(CCNC(=O)CN(CCNC(=O)CN(CCNC(=O)CN(CCNC(=O)CN(CCNC(=O)CN(CCNC(=O)CN(CCNC(=O)CN(CCNC(=O)CN(CCNC(=O)CN(CCNC(=O)CN(CCNC(=O)[C@H](CCCCN)N(CCNC(=O)[C@H](CCCCN)NC(=O)[C@H](CCCCN)NC(=O)[C@H](CCCCN)NC(=O)[C@H](CCCCN)NC(=O)[C@H](CCCCN)NC(=O)[C@H](CCCCN)NC(=O)[C@H](CCCCN)NC(=O)[C@@H](N)CCCCN)C(=O)Cn2cc(C)c(=O)[nH]c2=O)C(=O)Cn2ccc(N)nc2=O)C(=O)Cn2cc(C)c(=O)[nH]c2=O)C(=O)Cn2cnc3c(N)ncnc32)C(=O)Cn2cnc3c(N)ncnc32)C(=O)Cn2ccc(N)nc2=O)C(=O)Cn2ccc(N)nc2=O)C(=O)Cn2cnc3c(N)ncnc32)C(=O)Cn2ccc(N)nc2=O)C(=O)Cn2cnc3c(N)ncnc32)C(=O)Cn2cc(C)c(=O)[nH]c2=O)C(=O)Cn2ccc(N)nc2=O)CC(=O)NCCN(CC(=O)NCCN(CC(=O)NCCN(CC(=O)N[C@@H](CCCCN)C(N)=O)C(=O)Cn2cnc3c(N)ncnc32)C(=O)Cn2cnc3c(=O)[nH]c(N)nc32)C(=O)Cn2ccc(N)nc2=O)c(=O)[nH]c1=O`, the Activity entry in the data set with Mus musculus [1] is on record as “Non-toxic”; in the data set with Mus musculus [2], “Non-toxic”; in the data set with Mus musculus [3], 145%; with Mus musculus [5] it was “Non-toxic”; in the data set on Mus musculus [7], “Non-toxic”; in the data set with Mus musculus [9], “Non-toxic”. The Activity entry in the data set with Mus musculus [10] and in the data set with Mus musculus [12] was “Non-toxic” each time. Also, the inhibition result in the data set on Mus musculus [4] and in the data set on Mus musculus [8] was “inactive” each time. The result in the data set on Mus musculus [6] and in the data set with Mus musculus [11] was inactive.
In turn, `Cc1cn(CC(=O)N(CCNC(=O)CN(CCNC(=O)CN(CCNC(=O)CN(CCNC(=O)CN(CCN)C(=O)Cn2cnc3c(N)ncnc32)C(=O)Cn2cnc3c(=O)[nH]c(N)nc32)C(=O)Cn2cc(C)c(=O)[nH]c2=O)C(=O)Cn2cc(C)c(=O)[nH]c2=O)CC(=O)NCCN(CC(=O)NCCN(CC(=O)NCCN(CC(=O)NCCN(CC(=O)NCCN(CC(=O)NCCN(CC(=O)NCCN(CC(=O)NCCN(CC(=O)NCCN(CC(=O)NCCN(CC(=O)N[C@@H](CCCCN)C(N)=O)C(=O)Cn2cnc3c(N)ncnc32)C(=O)Cn2cnc3c(=O)[nH]c(N)nc32)C(=O)Cn2cnc3c(N)ncnc32)C(=O)Cn2cnc3c(=O)[nH]c(N)nc32)C(=O)Cn2cnc3c(N)ncnc32)C(=O)Cn2cc(C)c(=O)[nH]c2=O)C(=O)Cn2ccc(N)nc2=O)C(=O)Cn2ccc(N)nc2=O)C(=O)Cn2cnc3c(N)ncnc32)C(=O)Cn2ccc(N)nc2=O)c(=O)[nH]c1=O` gave a half-inhibitory concentration (IC50) in the data set with BCL1 of 2.4 µM.
`COCCO[C@@H]1[C@H](OP(=O)(S)OC[C@H]2O[C@@H](n3cc(C)c(=O)[nH]c3=O)C[C@@H]2OP(=O)(S)OC[C@H]2O[C@@H](n3cnc4c(N)ncnc43)[C@H](OCCOC)[C@@H]2OP(=O)(S)OC[C@H]2O[C@@H](n3cnc4c(=O)[nH]c(N)nc43)[C@H](OCCOC)[C@@H]2OP(=O)(S)OC[C@H]2O[C@@H](n3cnc4c(N)ncnc43)[C@H](OCCOC)[C@@H]2OP(=O)(S)OC[C@H]2O[C@@H](n3cnc4c(=O)[nH]c(N)nc43)[C@H](OCCOC)[C@@H]2OP(=O)(S)OC[C@H]2O[C@@H](n3cnc4c(N)ncnc43)[C@H](OCCOC)[C@@H]2OP(=O)(S)OC[C@H]2O[C@@H](n3cnc4c(N)ncnc43)[C@H](OCCOC)[C@@H]2OP(=O)(S)OC[C@H]2O[C@@H](n3cnc4c(N)ncnc43)[C@H](OCCOC)[C@@H]2OP(=O)(S)OC[C@H]2O[C@@H](n3cnc4c(=O)[nH]c(N)nc43)[C@H](OCCOC)[C@@H]2O)[C@@H](COP(=O)(S)O[C@H]2[C@@H](OCCOC)[C@H](n3ccc(N)nc3=O)O[C@@H]2COP(=O)(S)O[C@H]2[C@@H](OCCOC)[C@H](n3cnc4c(N)ncnc43)O[C@@H]2COP(=O)(S)O[C@H]2[C@@H](OCCOC)[C@H](n3ccc(N)nc3=O)O[C@@H]2COP(=O)(S)O[C@H]2C[C@H](n3cc(C)c(=O)[nH]c3=O)O[C@@H]2COP(=O)(S)O[C@H]2C[C@H](n3cc(C)c(=O)[nH]c3=O)O[C@@H]2COP(=O)(S)O[C@H]2C[C@H](n3cc(C)c(=O)[nH]c3=O)O[C@@H]2COP(=O)(S)O[C@H]2[C@@H](OCCOC)[C@H](n3cnc4c(=O)[nH]c(N)nc43)O[C@@H]2COP(=O)(S)O[C@H]2[C@@H](OCCOC)[C@H](n3cnc4c(N)ncnc43)O[C@@H]2COP(=O)(S)O[C@H]2C[C@H](n3cc(C)c(=O)[nH]c3=O)O[C@@H]2COP(=O)(S)O[C@H]2[C@@H](OCCOC)[C@H](n3cnc4c(N)ncnc43)O[C@@H]2CO)O[C@H]1n1ccc(N)nc1=O` (some centres not stated) showed an IC50 with BCL1 of 2.2 µM.
Molecule `Cc1cn(CC(=O)N(CCNC(=O)CN(CCNC(=O)CN(CCNC(=O)CN(CCNC(=O)CN(CCNC(=O)CN(CCNC(=O)CN(CCN)C(=O)Cn2cnc3c(N)ncnc32)C(=O)Cn2cc(C)c(=O)[nH]c2=O)C(=O)Cn2cnc3c(N)ncnc32)C(=O)Cn2cnc3c(=O)[nH]c(N)nc32)C(=O)Cn2cc(C)c(=O)[nH]c2=O)C(=O)Cn2cc(C)c(=O)[nH]c2=O)CC(=O)NCCN(CC(=O)NCCN(CC(=O)NCCN(CC(=O)NCCN(CC(=O)NCCN(CC(=O)NCCN(CC(=O)NCCN(CC(=O)NCCN(CC(=O)N[C@@H](CCCCN)C(N)=O)C(=O)Cn2cnc3c(N)ncnc32)C(=O)Cn2cnc3c(=O)[nH]c(N)nc32)C(=O)Cn2cnc3c(N)ncnc32)C(=O)Cn2cc(C)c(=O)[nH]c2=O)C(=O)Cn2ccc(N)nc2=O)C(=O)Cn2ccc(N)nc2=O)C(=O)Cn2cnc3c(N)ncnc32)C(=O)Cn2ccc(N)nc2=O)c(=O)[nH]c1=O` displayed an IC50 in the data set with BCL1 of 3.2 µM.
As to `Cc1cn(CC(=O)N(CCNC(=O)CN(CCN)C(=O)Cn2ccc(N)nc2=O)CC(=O)NCCN(CC(=O)NCCN(CC(=O)NCCN(CC(=O)NCCN(CC(=O)NCCN(CC(=O)NCCN(CC(=O)NCCN(CC(=O)NCCN(CC(=O)NCCN(CC(=O)NCCN(CC(=O)NCCN(CC(=O)NCCN(CC(=O)NCCN(CC(=O)N[C@@H](CCCCN)C(N)=O)C(=O)Cn2cnc3c(N)ncnc32)C(=O)Cn2ccc(N)nc2=O)C(=O)Cn2cnc3c(N)ncnc32)C(=O)Cn2cc(C)c(=O)[nH]c2=O)C(=O)Cn2ccc(N)nc2=O)C(=O)Cn2cc(C)c(=O)[nH]c2=O)C(=O)Cn2cnc3c(N)ncnc32)C(=O)Cn2ccc(N)nc2=O)C(=O)Cn2cnc3c(N)ncnc32)C(=O)Cn2ccc(N)nc2=O)C(=O)Cn2cnc3c(=O)[nH]c(N)nc32)C(=O)Cn2cnc3c(N)ncnc32)C(=O)Cn2ccc(N)nc2=O)c(=O)[nH]c1=O`, inhibition in the data set on BCL1 was half-maximal at 1 µM (IC50).
With `Cc1cn(CC(=O)N(CCN)CC(=O)NCCN(CC(=O)NCCN(CC(=O)NCCN(CC(=O)NCCN(CC(=O)NCCN(CC(=O)NCCN(CC(=O)NCCN(CC(=O)NCCN(CC(=O)NCCN(CC(=O)NCCN(CC(=O)NCCN(CC(=O)NCCN(CC(=O)NCCN(CC(=O)NCCN(CC(=O)N[C@@H](CCCCN)C(N)=O)C(=O)Cn2cnc3c(=O)[nH]c(N)nc32)C(=O)Cn2cnc3c(N)ncnc32)C(=O)Cn2cnc3c(N)ncnc32)C(=O)Cn2cnc3c(N)ncnc32)C(=O)Cn2cnc3c(=O)[nH]c(N)nc32)C(=O)Cn2cnc3c(N)ncnc32)C(=O)Cn2cnc3c(=O)[nH]c(N)nc32)C(=O)Cn2cnc3c(N)ncnc32)C(=O)Cn2cc(C)c(=O)[nH]c2=O)C(=O)Cn2ccc(N)nc2=O)C(=O)Cn2ccc(N)nc2=O)C(=O)Cn2cnc3c(N)ncnc32)C(=O)Cn2ccc(N)nc2=O)C(=O)Cn2cc(C)c(=O)[nH]c2=O)c(=O)[nH]c1=O`, the 50% inhibitory concentration (IC50) with BCL1 turned out to be 3 µM.

These data come from ChEMBL document CHEMBL1155469, “Peptide nucleic acids conjugated to short basic peptides show improved pharmacokinetics and antisense activity in adipose tissue” (J Med Chem, 2010).
